Screening data deposited in PubChem BioAssay by several laboratories.
TDP2 inh – blocks human TDP2 phosphodiesterase activity; recombinant TDP2, T5PNP hydrolysis, p-nitrophenol absorbance 415 nm; inhibition, % at 12.8 µM; hit rate 0.34% among 370,000; AID 720702;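 active = inhibition above the mean of all tested compounds plus 3 SD, set per campaign, cut at about 25% in these data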
Target sequence (O95551 whole entry, looked up): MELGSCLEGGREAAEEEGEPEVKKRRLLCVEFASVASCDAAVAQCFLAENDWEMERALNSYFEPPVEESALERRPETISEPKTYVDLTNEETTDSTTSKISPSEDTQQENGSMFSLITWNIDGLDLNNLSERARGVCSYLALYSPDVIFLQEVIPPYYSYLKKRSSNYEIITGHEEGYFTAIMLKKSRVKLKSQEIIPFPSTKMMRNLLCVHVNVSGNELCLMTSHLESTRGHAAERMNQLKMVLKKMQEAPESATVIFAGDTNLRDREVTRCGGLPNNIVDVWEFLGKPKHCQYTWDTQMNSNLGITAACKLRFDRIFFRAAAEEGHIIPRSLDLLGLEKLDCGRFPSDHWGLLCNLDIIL
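Material: recombinant human TDP2; quantity: TDP2 enzyme at 120 nM final; medium: Tris-HCl pH 7.5 with MgCl2; compound: single concentration, 12.8 µM nominal, with 1% DMSO; incubation: 2 h enzyme incubation at 37 °C; signal: epi absorbance; measure: percent inhibition; benchmarks: high control without enzyme, low control DMSO plus TDP2; repeats: singlicate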
GSTO1 counter – GSTO1 inhibition, counter-screen for RBBP9 inhibitors; recombinant GSTO1, activity-based probe fluorescence polarization; inhibition, % at 5.96 µM; hit rate 1.1% among 300,000; AID 1974;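 active = inhibition above the campaign mean inhibition plus 3 SD, cut at about 35% in these data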
Target sequence (P78417 whole entry, looked up): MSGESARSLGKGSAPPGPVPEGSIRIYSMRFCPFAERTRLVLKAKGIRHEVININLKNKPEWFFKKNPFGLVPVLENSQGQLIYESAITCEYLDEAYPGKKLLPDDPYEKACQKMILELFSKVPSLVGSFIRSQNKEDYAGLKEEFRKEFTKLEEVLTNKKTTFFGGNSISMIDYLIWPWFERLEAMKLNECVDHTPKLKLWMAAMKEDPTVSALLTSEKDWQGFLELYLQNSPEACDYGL
Apaf-1 inh – inhibitors of human Apaf-1 apoptosome | reconstituted apoptosome caspase-3 activity, DEVD-Rh110 fluorescence | hit rate 0.71% among 330,000 | inhibition, % at 20 µM | AID 489030 | O14727; active = inhibition of at least 40% at 20 µM
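Material: biochemical Apaf-1 apoptosome reconstitution. Medium: Hepes buffer, pH 7.5. Also added: cytochrome c activation, bis-DEVD rhodamine 110 substrate. Timing: 30 min compound preincubation, 50 min activation, room temperature. Measured by: rhodamine 110 fluorescence at Ex 480/Em 540 nm.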
PAD4 inh – inhibitors of human PAD4 | inhibition, % at 6.36 µM | recombinant PAD4, RCA probe fluorescence polarization | hit rate 0.41% among 330,000 | Q9UM07;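 active = percent inhibition above a cutoff equal to the mean of all tested compounds plus 3 SD, cut at about 15% in these data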
CTSL1 counter – blocks F. hepatica cathepsin L1 in PFM18AAP counter-screen. inhibition, % at 5.96 µM. AID 1906. recombinant F. hepatica cathepsin L1, Z-Leu-Arg-MCA fluorescence. hit rate 0.49% among 300,000;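 active = inhibition above the mean of all tested compounds plus 3 SD, set per screening campaign, cut at about 17% in these data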
GSTO1 inh conf – confirmation of human GSTO1 inhibitors; shares compounds with GSTO1 counter; hit rate 54% among 2,400; recombinant GSTO1, probe fluorescence polarization; inhibition, % at 5.96 µM;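 active = inhibition above the primary screen's cutoff, its mean inhibition plus 3 SD, cut at about 35% in these data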;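 note: loss of polarization as inhibitors block binding of rhodamine sulfonate ester activity probe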
Of the large screens only hits and unclear results are named; the others gave an inactive call (follow-up assays come after a bar, where shown). Sampled rows, rich in hits. Any-hit rate of the full collection: about 1.8%.

Cc1cccc(CSc2nnc(-c3ccco3)o2)c1	none
c1ccc(C[C@H]2CN=C(Nc3ccccc3)N2CCC2CCCC2)cc1	none
CC1(OC(=O)C2CCCC2)C(=O)C=C2C=C(c3ccsc3)N(C3CCCCC3)C=C2C1=O (stereo not given)	GSTO1 counter 43 | GSTO1 inh conf inactive
O=C(Nc1cccc(N=Cc2cc(Br)cc(Br)c2O)c1)c1ccco1	none (no result: Apaf-1 inh)
Cc1ccc2oc(-c3cccc(NC(=O)c4ccc(Br)o4)c3C)nc2c1	none
COc1ccc(-n2c(SCC(=O)Nc3ccc(Oc4ccccc4)cc3)nnc2-c2ccco2)cc1	none (no result: GSTO1 counter, Apaf-1 inh, PAD4 inh, CTSL1 counter)
COc1ccc(C2=NN(C(=O)CSc3nnc(-c4ccccc4F)o3)C(c3ccco3)C2)cc1 (stereo not given)	none
CCOC(=O)c1cnc(-n2[nH]c(C)cc2=O)[nH]c1=O	GSTO1 counter 42 | GSTO1 inh conf inactive
COC(=O)C(C(C)=O)C1=C/C(=N\S(=O)(=O)c2ccc(C)cc2)c2ccccc2C1=O (stereo not given)	GSTO1 counter 49 (no result: TDP2 inh) | GSTO1 inh conf inactive
Cc1ccc(N=Cc2cccc(O)c2O)c(C)c1	GSTO1 counter 85, Apaf-1 inh 93 | GSTO1 inh conf inactive
Nc1c(Cl)ncnc1N/N=C/c1cccc(O)c1	GSTO1 counter 45 | GSTO1 inh conf inactive
CC1(OC(=O)C2CCCC2)C(=O)C=C2C=C(c3ccsc3)N(CC3CC3)C=C2C1=O (stereo not given)	GSTO1 counter 40 | GSTO1 inh conf inactive
CN(C)CC/C=C1/c2ccc(F)cc2Sc2ccc(Cl)cc21	none
Cc1cc(C(=O)NC(C)C2CCCO2)c(C)o1 (stereo not given)	GSTO1 counter 42 | GSTO1 inh conf inactive
CN(C)c1nc(Cl)nc(N(C#N)CCOc2ccccc2)n1	GSTO1 counter 44 | GSTO1 inh conf 69
CCOC(=O)C1=C(C)N(c2ccc(OC)cc2)C(=O)/C1=C\c1ccc(O)c(OCC)c1	GSTO1 counter 57 | GSTO1 inh conf inactive
COc1ccc(/C=N/Nc2ncnc(Cl)c2N)cc1OC	none
O=C(Cc1nnc(NC(=O)c2ccccc2)s1)N/N=C/c1ccc(O)cc1	none
Cc1ccc(/C=N/N=C2/NC(=O)C(CC(=O)Nc3ccc(Cl)cc3)S2)o1 (stereo not given)	none
COCc1cc(N2CCNC[C@H]2C)ccc1N1C[C@@H](C)O[C@@H](C)C1	none (no result: GSTO1 counter, Apaf-1 inh, PAD4 inh, CTSL1 counter)
C[C@]12C=CC(=O)C=C1CC[C@@H]1C2=CC[C@]2(C)[C@@H](C(=O)CN3CCN(c4cc(N5CCCC5)nc(N5CCCC5)n4)CC3)CC[C@@H]12	GSTO1 counter 51, Apaf-1 inh 87 | GSTO1 inh conf 45
Cc1c(O)cc2c(c1O)C(=O)CC(c1ccc(O)cc1)O2 (stereo not given)	GSTO1 counter 51 | GSTO1 inh conf inactive
CC(C)C[C@H]1COc2cccc(N3CCCC3)c2S(=O)(=O)N1C	none (no result: GSTO1 counter, Apaf-1 inh, PAD4 inh, CTSL1 counter)
O=C(Cc1nnc(NC(=O)c2ccccc2)s1)N/N=C\c1ccc(O)c(O)c1	GSTO1 counter 39 | GSTO1 inh conf inactive
CCSc1nnc(NC(=O)C(C(F)(F)F)C(F)(F)F)s1	GSTO1 counter 38 | GSTO1 inh conf 48
CCOC(=S)SCC(=O)Nc1nc(-c2ccc(Br)cc2)cs1	none
C[C@@H]1[C@@H](O)C[C@@]2(CC(=O)c3ccccc3O2)O[C@H]1c1ccccc1	none (no result: GSTO1 counter, Apaf-1 inh, PAD4 inh, CTSL1 counter)
COc1ccc(NC(=O)CN(C)C(=O)c2cc3c(s2)CCC3)cc1	GSTO1 counter 59 (no result: TDP2 inh) | GSTO1 inh conf inactive
Cc1sc2ncnc(SCC(=O)N3c4ccccc4Sc4ccc(Cl)cc43)c2c1C	none
CC(Sc1nc2sc3c(c2c(=O)n1-c1ccccc1)CCCC3)C(=O)O (stereo not given)	none
CC1Oc2cc3oc4c(O)c(O)ccc4c(=O)c3c(O)c2C1(C)C (stereo not given)	GSTO1 counter 45 (no result: TDP2 inh) | GSTO1 inh conf inactive
O=C(CCN1C(=O)/C(=C\c2ccccc2F)SC1=S)N1CCCCC1	GSTO1 counter 47 | GSTO1 inh conf inactive
Cc1cc(C(=O)CSc2nnc(N)s2)c(C)n1CCc1ccc(F)cc1	none
N#CCCCc1cn(-c2cccc(-c3noc4c3C(=O)N(CC(=O)N3CCOCC3)CC4)c2)nn1	none (no result: GSTO1 counter, Apaf-1 inh, PAD4 inh, CTSL1 counter)
O=C(O)c1cccc(Cn2c(Cl)c(/C=N/Nc3ccccc3)sc2=O)c1	GSTO1 counter 50 (no result: TDP2 inh) | GSTO1 inh conf 65
CCN(CC)c1ccc2c(c1)CCCN2	GSTO1 counter 42 (no result: TDP2 inh) | GSTO1 inh conf inactive
CCCCOCCCNC(=O)C[C@@H]1C(=O)N(CCc2ccc(Cl)cc2)C2=CCCC[C@]21C(=O)OCC	none (no result: GSTO1 counter, Apaf-1 inh, PAD4 inh, CTSL1 counter)
COC1=CC(=O)CC(C)C12Oc1cc(OC)cc(OC)c1C2=O (stereo not given)	GSTO1 counter 47 | GSTO1 inh conf inactive
O=C(OCC(=O)N1CCCC1=O)c1nc(Cl)c(Cl)c(Cl)c1Cl	GSTO1 counter 40 | GSTO1 inh conf inactive
CCOC(=O)/C(=C/c1ccco1)NC(=O)c1ccc(Br)o1	none
CC1(OC(=O)CCc2ccccc2)C(=O)C=C2C=C(c3ccc(C#N)cc3)N(C3CCCCC3)C=C2C1=O (stereo not given)	GSTO1 counter 45 | GSTO1 inh conf inactive
O=C(NCC1CCCO1)c1ccc(C(=O)NCC2CCCO2)cc1 (stereo not given)	none
CCN1CCN(S(=O)(=O)c2ccc(Cl)c(C(=O)N(C)Cc3ccc(Cl)cc3Cl)c2)CC1	none
CC(NC(=O)C1CC1)C(c1cccs1)N1CCOCC1 (stereo not given)	GSTO1 counter 85 | GSTO1 inh conf inactive
CCSc1nnnn1-c1ccccc1	none
N#CC1=C(N)Oc2n[nH]c(-c3cccnc3)c2C1c1ccc([N+](=O)[O-])o1 (stereo not given)	GSTO1 counter 42 | GSTO1 inh conf inactive
CC1=NN(c2cccc(C(=O)O)c2)C(=O)/C1=C\C=C/c1ccccc1	none (no result: GSTO1 counter, PAD4 inh, CTSL1 counter)
O=c1cc(C(Cl)(Cl)Cl)oc2c1ccc1ccccc12	GSTO1 counter 47 | GSTO1 inh conf 80
Cc1c[nH]c2cccc(-c3c(Cl)cccc3Cl)c12	none (no result: GSTO1 counter, Apaf-1 inh, PAD4 inh, CTSL1 counter)
COc1ccc(C(CC(=O)c2ccc(O)cc2)S(=O)(=O)c2ccc(C)cc2)cc1 (stereo not given)	GSTO1 counter 40 | GSTO1 inh conf inactive
Cc1cccc(-c2nnc(SCCOc3ccc4c(C)cc(=O)oc4c3)o2)c1	GSTO1 counter 40 | GSTO1 inh conf inactive
CCOC(=O)[C@@]12CCCC3=C1N(CCC3)C(=O)[C@H]2CC(=O)N1CCCC1	none (no result: GSTO1 counter, Apaf-1 inh, PAD4 inh, CTSL1 counter)
